Test results as given in ChEMBL document CHEMBL4118073, “Evaluation of the antidepressant therapeutic potential of isocyanine and pseudoisocyanine analogues of the organic cation decynium-22” (Eur J Med Chem, 2017).

What was measured:
[1] = biological target: T1, Alpha-1 adrenergic receptor (Mus musculus, UniProt P97714+P97717+P97718); test: Displacement of [3H]prazosin from alpha1 adrenoceptor in C57BL/6 mouse hippocampal homogenates after 40 mins by liquid scintillation counting method
T1 sequence (P97714 whole entry): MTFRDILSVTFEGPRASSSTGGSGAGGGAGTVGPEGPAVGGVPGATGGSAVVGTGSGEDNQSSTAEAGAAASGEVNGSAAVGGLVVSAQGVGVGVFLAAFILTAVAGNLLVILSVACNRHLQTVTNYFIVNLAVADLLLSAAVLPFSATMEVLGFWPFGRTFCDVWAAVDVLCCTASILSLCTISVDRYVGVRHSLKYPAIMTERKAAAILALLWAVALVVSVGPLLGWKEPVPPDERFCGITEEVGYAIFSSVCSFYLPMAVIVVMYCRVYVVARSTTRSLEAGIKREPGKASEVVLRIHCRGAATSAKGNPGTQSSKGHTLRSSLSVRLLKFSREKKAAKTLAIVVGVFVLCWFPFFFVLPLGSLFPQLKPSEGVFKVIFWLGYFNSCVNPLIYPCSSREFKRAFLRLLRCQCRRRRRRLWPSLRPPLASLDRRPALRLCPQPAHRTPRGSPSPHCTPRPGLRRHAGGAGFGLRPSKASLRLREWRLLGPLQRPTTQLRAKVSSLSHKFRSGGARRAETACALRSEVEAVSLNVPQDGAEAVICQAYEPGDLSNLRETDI
T1 sequence (P97717 whole entry): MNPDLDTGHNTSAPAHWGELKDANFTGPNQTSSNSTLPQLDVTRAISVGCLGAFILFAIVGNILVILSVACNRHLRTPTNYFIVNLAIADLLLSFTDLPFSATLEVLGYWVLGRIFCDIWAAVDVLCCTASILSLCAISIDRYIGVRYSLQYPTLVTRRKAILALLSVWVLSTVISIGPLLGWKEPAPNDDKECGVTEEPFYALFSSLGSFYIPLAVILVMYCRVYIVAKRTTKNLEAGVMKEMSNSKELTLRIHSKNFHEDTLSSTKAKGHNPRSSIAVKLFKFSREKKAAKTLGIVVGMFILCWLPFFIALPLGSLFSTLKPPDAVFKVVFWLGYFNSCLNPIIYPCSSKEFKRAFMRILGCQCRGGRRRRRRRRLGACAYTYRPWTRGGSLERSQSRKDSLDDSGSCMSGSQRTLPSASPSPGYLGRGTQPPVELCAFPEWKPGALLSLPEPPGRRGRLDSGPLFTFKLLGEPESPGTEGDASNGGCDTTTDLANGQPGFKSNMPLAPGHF
T1 sequence (P97718 whole entry): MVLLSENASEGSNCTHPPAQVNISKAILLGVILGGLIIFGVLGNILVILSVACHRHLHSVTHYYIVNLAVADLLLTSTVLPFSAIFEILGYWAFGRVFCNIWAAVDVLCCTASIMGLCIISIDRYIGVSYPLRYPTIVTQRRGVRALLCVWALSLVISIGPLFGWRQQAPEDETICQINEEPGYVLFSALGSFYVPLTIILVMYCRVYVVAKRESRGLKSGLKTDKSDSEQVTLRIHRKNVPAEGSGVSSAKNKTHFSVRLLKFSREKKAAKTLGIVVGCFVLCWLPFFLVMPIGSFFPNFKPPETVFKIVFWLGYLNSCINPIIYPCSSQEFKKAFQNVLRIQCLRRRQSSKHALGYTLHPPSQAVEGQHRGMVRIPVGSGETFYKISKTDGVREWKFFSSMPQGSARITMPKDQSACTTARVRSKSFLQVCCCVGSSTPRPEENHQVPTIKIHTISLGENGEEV
In short: (§1)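 Mouse hippocampal homogenate incubated with 1.5 nM [³H]prazosin and competing ligand across a concentration series. Bound radioligand was expressed as displacement relative to control. IC₅₀ was obtained from non-linear regression fitting of concentration-effect curves, and curve fits were compared with tamsulosin.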

alpha1 adrenoceptor [2] = biological target: T2, alpha1 adrenoceptor (Mus musculus, UniProt P97714+P97717+P97718); test: Displacement of [3H]prazosin from alpha1 adrenoceptor in C57BL/6 mouse hippocampal homogenates assessed as remaining receptor bound [3H]prazosin levels at 0.0001 uM after 40 mins by liquid scintillation counting method relative to control; conditions: probe [3H]prazosin, read-out: Activity; in short: as §1
T2 sequence (P97714 whole entry): T1 sequence (P97714 whole entry)
T2 sequence (P97717 whole entry): T1 sequence (P97717 whole entry)
T2 sequence (P97718 whole entry): T1 sequence (P97718 whole entry)

alpha1 adrenoceptor [3] = biological target: T2, alpha1 adrenoceptor; test: Displacement of [3H]prazosin from alpha1 adrenoceptor in C57BL/6 mouse hippocampal homogenates assessed as remaining receptor bound [3H]prazosin levels at 0.001 uM after 40 mins by liquid scintillation counting method relative to control; conditions: probe [3H]prazosin, read-out: Activity; in short: as §1
alpha1 adrenoceptor [4] = biological target: T2, alpha1 adrenoceptor; test: Displacement of [3H]prazosin from alpha1 adrenoceptor in C57BL/6 mouse hippocampal homogenates assessed as remaining receptor bound [3H]prazosin levels at 0.003 uM after 40 mins by liquid scintillation counting method relative to control; conditions: probe [3H]prazosin, read-out: Activity; in short: as §1
alpha1 adrenoceptor [5] = biological target: T2, alpha1 adrenoceptor; test: Displacement of [3H]prazosin from alpha1 adrenoceptor in C57BL/6 mouse hippocampal homogenates assessed as remaining receptor bound [3H]prazosin levels at 0.01 uM after 40 mins by liquid scintillation counting method relative to control; conditions: probe [3H]prazosin, read-out: Activity; in short: as §1
alpha1 adrenoceptor [6] = biological target: T2, alpha1 adrenoceptor; test: Displacement of [3H]prazosin from alpha1 adrenoceptor in C57BL/6 mouse hippocampal homogenates assessed as remaining receptor bound [3H]prazosin levels at 0.1 uM after 40 mins by liquid scintillation counting method relative to control; conditions: probe [3H]prazosin, read-out: Activity; in short: as §1
alpha1 adrenoceptor [7] = biological target: T2, alpha1 adrenoceptor; test: Displacement of [3H]prazosin from alpha1 adrenoceptor in C57BL/6 mouse hippocampal homogenates assessed as remaining receptor bound [3H]prazosin levels at 0.3 uM after 40 mins by liquid scintillation counting method relative to control; conditions: probe [3H]prazosin, read-out: Activity; in short: as §1
alpha1 adrenoceptor [8] = biological target: T2, alpha1 adrenoceptor; test: Displacement of [3H]prazosin from alpha1 adrenoceptor in C57BL/6 mouse hippocampal homogenates assessed as remaining receptor bound [3H]prazosin levels at 1 uM after 40 mins by liquid scintillation counting method relative to control; conditions: probe [3H]prazosin, read-out: Activity; in short: as §1
alpha1 adrenoceptor [9] = biological target: T2, alpha1 adrenoceptor; test: Displacement of [3H]prazosin from alpha1 adrenoceptor in C57BL/6 mouse hippocampal homogenates assessed as remaining receptor bound [3H]prazosin levels at 10 uM after 40 mins by liquid scintillation counting method relative to control; conditions: probe [3H]prazosin, read-out: Activity; in short: as §1
alpha1 adrenoceptor [10] = biological target: T2, alpha1 adrenoceptor; test: Displacement of [3H]prazosin from alpha1 adrenoceptor in C57BL/6 mouse hippocampal homogenates assessed as remaining receptor bound [3H]prazosin levels at 30 uM after 40 mins by liquid scintillation counting method relative to control; conditions: probe [3H]prazosin, read-out: Activity; in short: as §1
alpha1 adrenoceptor [11] = biological target: T2, alpha1 adrenoceptor; test: Displacement of [3H]prazosin from alpha1 adrenoceptor in C57BL/6 mouse hippocampal homogenates assessed as remaining receptor bound [3H]prazosin levels at 100 uM after 40 mins by liquid scintillation counting method relative to control; conditions: probe [3H]prazosin, read-out: Activity; in short: as §1
Mus musculus [12] = test: Anti-depressant-like activity in mouse assessed as time spent immobile at 1 mg/kg, ip administered 60 mins prior to testing measured for 6 mins by tail suspension test (reference value: 186.9 +/- 13.2 secs); assay type: functional
Mus musculus [13] = test: Anti-depressant-like activity in mouse assessed as time spent immobile at 3.2 mg/kg, ip administered 60 mins prior to testing measured for 6 mins by tail suspension test (reference value: 186.9 +/- 13.2 secs); assay type: functional
Mus musculus [14] = test: Toxicity in mouse assessed as suppression of locomotion at 1 mg/kg, ip measured for 5 mins; assay type: organism-based; conditions: in vivo
Mus musculus [15] = test: Toxicity in mouse assessed as suppression of locomotion at 0.1 mg/kg, ip measured for 5 mins; assay type: organism-based; conditions: in vivo
Mus musculus [16] = test: Anti-depressant-like activity in mouse assessed as time spent immobile at 0.1 mg/kg, ip administered 60 mins prior to testing measured for 6 mins by tail suspension test (reference value: 186.9 +/- 13.2 secs); assay type: functional
Mus musculus [17] = test: Toxicity in mouse assessed as suppression of locomotion at 10 mg/kg, ip measured for 5 mins; assay type: organism-based; conditions: in vivo
Mus musculus [18] = test: Toxicity in mouse assessed as mortality at 10 mg/kg, ip measured for 5 mins; assay type: organism-based; conditions: in vivo
In short: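 Mice were given an intraperitoneal injection of the compound, with D-22 dosed over 0.01–10.0 mg/kg and analogues at equivalent doses. Each mouse was placed at once in an infrared beam-break activity chamber. Beam breaks were counted per 5 min period over a four-hour session, and deaths at the 10 mg/kg dose were recorded in the locomotor dose groups.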

alpha1 adrenoceptor [19] = biological target: T2, alpha1 adrenoceptor; test: Displacement of [3H]prazosin from alpha1 adrenoceptor in C57BL/6 mouse hippocampal homogenates assessed as remaining receptor bound [3H]prazosin levels at 0.03 uM after 40 mins by liquid scintillation counting method relative to control; conditions: probe [3H]prazosin, read-out: Activity; in short: as §1
alpha1 adrenoceptor [20] = biological target: T2, alpha1 adrenoceptor; test: Displacement of [3H]prazosin from alpha1 adrenoceptor in C57BL/6 mouse hippocampal homogenates assessed as remaining receptor bound [3H]prazosin levels at 3 uM after 40 mins by liquid scintillation counting method relative to control; conditions: probe [3H]prazosin, read-out: Activity; in short: as §1

Row | Structure (SMILES) | IC50 [1] [nM] | activity at 40 min, 0.0001 µM (alpha1 adrenoceptor [2]) [%] | activity at 40 min, 0.001 µM (alpha1 adrenoceptor [3]) [%] | activity at 40 min, 0.003 µM (alpha1 adrenoceptor [4]) [%] | activity at 40 min, 0.01 µM (alpha1 adrenoceptor [5]) [%] | activity at 40 min, 0.1 µM (alpha1 adrenoceptor [6]) [%] | activity at 40 min, 0.3 µM (alpha1 adrenoceptor [7]) [%] | activity at 40 min, 1 µM (alpha1 adrenoceptor [8]) [%] | activity at 40 min, 10 µM (alpha1 adrenoceptor [9]) [%] | activity at 40 min, 30 µM (alpha1 adrenoceptor [10]) [%] | activity at 40 min, 100 µM (alpha1 adrenoceptor [11]) [%] | Time (Mus musculus [12]) [s] | Time (Mus musculus [13]) [s] | Activity (Mus musculus [14]) | Activity (Mus musculus [15]) | Time (Mus musculus [16]) [s] | Activity (Mus musculus [17]) | Activity (Mus musculus [18]) | activity at 40 min, 0.03 µM (alpha1 adrenoceptor [19]) [%] | activity at 40 min, 3 µM (alpha1 adrenoceptor [20]) [%]
1 | CCN1/C(=C/c2ccc3ccccc3[n+]2CC)C=Cc2ccccc21.[I-] | 60 | 100 | 92.8 | 84 | 81.2 | 44.6 | 8 | 16.6 | 12.6 | -5 | 13.3 | 185.8 | 149.3 | Toxic | Non-Toxic | – | – | – | – | –
2 | CCN1/C(=C/c2ccc3cc(OC)ccc3[n+]2CC)C=Cc2ccccc21.[I-] | – | – | 100 | – | 97 | 81 | – | 23 | 1.7 | – | 1.3 | 135.7 | 203.1 | Non-Toxic | Non-Toxic | 167.2 | Toxic | Toxic | – | –
3 | Cc1ccnc2ccccc12 | – | – | 100 | – | 26.3 | 2.7 | – | 8.3 | 3 | – | 0 | – | – | – | – | – | – | – | – | –
4 | CC(C)[n+]1ccc(/C=C2/C=Cc3ccccc3N2C)c2ccccc21.O=C([O-])C(F)(F)F | 1066 | 100 | 100 | – | 97.3 | 89.7 | – | 52.3 | 6.7 | – | 3.3 | 152.8 | 170.3 | Non-Toxic | Non-Toxic | 198.3 | Toxic | – | – | –
5 | CCOc1ccccc1OCCN[C@H](C)Cc1ccc(OC)c(S(N)(=O)=O)c1 [TAMSULOSIN] | 1.8 | – | – | – | – | – | – | – | – | – | – | – | – | – | – | – | – | – | – | –
6 | CCN1/C(=C/c2ccc3cc(I)ccc3[n+]2CC)C=Cc2ccccc21.[I-] | 711 | 100 | 111 | 130 | 98.3 | 96 | 94 | 39.3 | -2.8 | -3 | 12.3 | 184.5 | 167.6 | Non-Toxic | Non-Toxic | 183 | Non-Toxic | – | 119 | 52
7 | CCN1/C(=C/c2ccc3cc(F)ccc3[n+]2CC)C=Cc2ccccc21.[I-] | 348 | – | – | – | – | – | – | – | – | – | – | 198.1 | 113.5 | Non-Toxic | Non-Toxic | 185.5 | Toxic | – | – | –
8 | CN1/C(=C\c2cc[n+](C)c3ccccc23)C=Cc2ccccc21.O=C([O-])C(F)(F)F | – | – | – | – | – | – | – | – | – | – | – | 165.3 | 150 | Non-Toxic | Non-Toxic | 200.8 | Toxic | Toxic | – | –
9 | CCN1/C(=C/c2ccc3cc(Cl)ccc3[n+]2CC)C=Cc2ccccc21.[I-] | 577 | – | – | – | – | – | – | – | – | – | – | 189.3 | 140.4 | Non-Toxic | Non-Toxic | 189.2 | Toxic | – | – | –
10 | CCN1/C(=C/c2ccc3cc(Br)ccc3[n+]2CC)C=Cc2ccccc21.[I-] | – | – | 100 | – | 102 | 67.7 | – | 43.3 | 1.3 | – | 0 | 190 | 179 | Non-Toxic | Non-Toxic | 171.3 | Toxic | Toxic | – | –
